Experimental data from ChEMBL document CHEMBL1153899, “Discovery of benzothiazole derivatives as efficacious and enterocyte-specific MTP inhibitors” (Bioorg Med Chem Lett, 2009).
Calls of active or inactive are those of the source. No cut-off for these calls is given here.

Assays:
[1] = Half life in Sprague-Dawley rat liver at 10 mg/kg, po; type: ADME, organism-based; parameters: dose 10 mg/kg, route oral
Method in brief: (§1)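 Dose-proportionality PK in Sprague–Dawley rats (n = 3) given single oral doses of 3, 10, 30 or 100 mg/kg. Liver and plasma were sampled at 0.5, 1, 2, 4 and 8 h and assayed for drug concentration to derive Cmax, AUC(0–∞) and T1/2.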

[2] = Half life in Sprague-Dawley rat liver at 30 mg/kg, po; type: ADME, organism-based; parameters: dose 30 mg/kg, route oral; method in brief: as §1
[3] = Half life in Sprague-Dawley rat liver at 100 mg/kg, po; type: ADME, organism-based; parameters: dose 100 mg/kg, route oral; method in brief: as §1
Mus musculus [4] = experiment: Increase in peptide YY level in 3-day high fat diet fed C57BL/6 mouse at 10 mg/kg, po daily for 3 days; type: functional, organism-based; parameters: dose 10 mg/kg
Mus musculus [5] = experiment: Increase in peptide YY level in 3-day high fat diet fed C57BL/6 mouse at 3 mg/kg, po daily for 3 days; type: functional, organism-based; parameters: dose 3 mg/kg
Method in brief: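 C57BL/6 male mice (n = 9) on high-fat diet were dosed po once daily for 3 days with vehicle (5% PEG400, 0.25% Tween 80, 94.25% H2O) or test article, then given a final morning dose. Blood was taken at 30 min, 2 h and 6 h, and PYY was measured by EIA kit. Statistics by Student's t test.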

Mus musculus [6] = experiment: Decrease in plasma triglyceride level in […] C57BL/6 mouse at 3 mg/kg, po daily for 3 days measured after 6 hrs; type: functional; parameters: scale not given: the % may be the effect or the level left
Method in brief: (§2)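 Lean C57BL/6 mice were given high-fat diet for 1 week, then dosed orally once daily in the evening for 3 days. Food intake and body weight were recorded daily. At the end a morning dose was given, and blood was drawn at 30 min, 2 h and 6 h for plasma triglycerides.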

Mus musculus [7] = experiment: Decrease in plasma triglyceride level in […] C57BL/6 mouse at 10 mg/kg, po daily for 3 days measured after 6 hrs; type: functional; parameters: scale not given: the % may be the effect or the level left
HepG2 = experiment: Inhibition of apoB secretion in human HepG2 cells after 40 hrs by ELISA; type: functional, cell-based; conditions: HepG2, 40 h
[8] = Inhibition of MTP from dog liver microsomes by scintillation counting; parameters: species or system Canis lupus familiaris, Microsome
Mus musculus [9] = experiment: Decrease in total food intake in 3-day high fat diet fed C57BL/6 mouse at 3 mg/kg, po daily for 3 days; type: functional; parameters: scale not given: the % may be the effect or the level left; method in brief: as §2
Mus musculus [10] = experiment: Decrease in total food intake in 3-day high fat diet fed C57BL/6 mouse at 10 mg/kg, po daily for 3 days; type: functional; parameters: scale not given: the % may be the effect or the level left
Mus musculus [11] = experiment: Decrease in body weight in […] at 3 mg/kg, po daily for 3 days; type: functional, C57BL/6; parameters: scale not given: the % may be the effect or the level left
Mus musculus [12] = experiment: Decrease in body weight in […] at 10 mg/kg, po daily for 3 days; type: functional, C57BL/6; parameters: scale not given: the % may be the effect or the level left
Mus musculus [13] = experiment: Decrease in total food intake in 28-day diet-induced obesity C57BL/6 mouse model at 3 mg/kg, po daily for 4 weeks measured on day 21; type: functional; parameters: scale not given: the % may be the effect or the level left
Method in brief: (§3)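 C57BL/6 male mice were fed high-fat diet for 4 weeks beforehand to about 40 g and kept on it throughout. Groups of n = 10 were dosed po once daily for 4 weeks at 1 or 3 mg/kg, or vehicle (5% PEG400, 0.25% Tween 80, 94.25% H2O). Food was weighed and replaced with pre-weighed food 3 times weekly. Fed plasma glucose was taken at 2 weeks and insulin at 4 weeks.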

Mus musculus [14] = experiment: Decrease in total food intake in 28-day diet-induced obesity C57BL/6 mouse model at 1 mg/kg, po daily for 4 weeks measured on day 21; type: functional; parameters: scale not given: the % may be the effect or the level left; method in brief: as §3
Mus musculus [15] = experiment: Decrease in body weight in 28-day diet-induced obesity C57BL/6 mouse model at 3 mg/kg, po daily for 4 weeks; type: functional; parameters: scale not given: the % may be the effect or the level left; method in brief: as §3
Mus musculus [16] = experiment: Increase in body weight in 28-day diet-induced obesity C57BL/6 mouse model at 1 mg/kg, po daily for 4 weeks; type: functional; method in brief: as §3
Mus musculus [17] = experiment: Decrease in plasma glucose level in 28-day diet-induced obesity C57BL/6 mouse model at 1 to 3 mg/kg, po daily for 4 weeks measured on week 2; type: functional, organism-based; method in brief: as §3
Mus musculus [18] = experiment: Decrease in plasma glucose level in 28-day diet-induced obesity C57BL/6 mouse model at 1 to 3 mg/kg, po daily for 4 weeks; type: functional, organism-based; method in brief: as §3
Mus musculus [19] = experiment: Decrease in insulin level in 28-day diet-induced obesity C57BL/6 mouse model at 3 mg/kg, po daily for 4 weeks; type: functional, organism-based; parameters: dose 3 mg/kg; method in brief: as §3
Mus musculus [20] = experiment: Decrease in plasma triglyceride level in 28-day diet-induced obesity C57BL/6 mouse model at 1 to 3 mg/kg, po daily for 4 weeks; type: functional, organism-based; method in brief: as §3
Mus musculus [21] = experiment: Decrease in total cholesterol level in 28-day diet-induced obesity C57BL/6 mouse model at 1 to 3 mg/kg, po daily for 4 weeks; type: functional, organism-based
Mus musculus [22] = experiment: Toxicity in 28-day diet-induced obesity C57BL/6 mouse model assessed as liver alanine aminotransferase level at 1 to 3 mg/kg, po daily for 4 weeks; type: organism-based; parameters: dose 1-3 mg/kg, route oral; conditions: in vivo, 672 h
Method in brief: (§4)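 C57BL/6 male mice kept on high fat diet 4 weeks before study (body weight about 40 g) and throughout; n = 10, dosed orally once daily for 4 weeks at 1 or 3 mg/kg, vehicle 5% PEG400, 0.25% Tween 80, 94.25% H2O; liver weight and ALT, AST, alkaline phosphatase assessed after 4 weeks.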

Mus musculus [23] = experiment: Toxicity in 28-day diet-induced obesity C57BL/6 mouse model assessed as liver aspartate aminotransferase level at 1 to 3 mg/kg, po daily for 4 weeks; type: organism-based; parameters: dose 1-3 mg/kg, route oral; conditions: in vivo, 672 h; method in brief: as §4
Mus musculus [24] = experiment: Toxicity in 28-day diet-induced obesity C57BL/6 mouse model assessed as liver alkaline phosphatase level at 1 to 3 mg/kg, po daily for 4 weeks; type: organism-based; parameters: dose 1-3 mg/kg, route oral; conditions: in vivo, 672 h; method in brief: as §4
Mus musculus [25] = experiment: Toxicity in 28-day diet-induced obesity C57BL/6 mouse model assessed as increase in liver weight at 1 to 3 mg/kg, po daily for 4 weeks; type: organism-based; parameters: dose 1-3 mg/kg, route oral; conditions: in vivo, 672 h; method in brief: as §4
[26] = Clearance in Sprague-Dawley rat at 1 mg/kg, iv; type: ADME, organism-based; parameters: dose 1 mg/kg, route intravenous; conditions: in vivo
[27] = Half life in Sprague-Dawley rat at 1 mg/kg, iv; type: ADME, organism-based; parameters: dose 1 mg/kg, route intravenous; conditions: in vivo
[28] = Volume of distribution in Sprague-Dawley rat at 1 mg/kg, iv; type: ADME, organism-based; parameters: dose 1 mg/kg, route intravenous; conditions: in vivo
Method in brief: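 Rats given IV bolus at 1 mg/kg; clearance, half-life and volume of distribution derived from plasma drug concentrations.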

Work on `CC(C)c1ccc(-c2ccccc2C(=O)Nc2ccc3nc(C(=O)N[C@H](C(=O)N(C)Cc4ccc(F)cc4)c4ccccc4)sc3c2)cc1` yielded a half-life [1] of 19.4 h, a half-life [2] of 23.7 h and a half-life [3] of 6.44 h. The Activity (Mus musculus [4]) was “Active”, the Activity (Mus musculus [5]) was “Active” and the Activity (Mus musculus [6]) was 11%. For the same molecule, the Activity (Mus musculus [7]) was 45%, the IC50 (HepG2) was 6.2 nM and the IC50 [8] was 11.2 nM. It also gave an Activity (Mus musculus [9]) of 14%, an Activity (Mus musculus [10]) of 19% and an Activity (Mus musculus [11]) of 3%. The Activity (Mus musculus [12]) was 4%, the Activity (Mus musculus [13]) was 12% and the Activity (Mus musculus [14]) was 9%. The Activity (Mus musculus [15]) was 3%, the Activity (Mus musculus [16]) was 1% and the Activity (Mus musculus [17]) was “Active”. For the same molecule, the Activity (Mus musculus [18]) was “Active”, the Activity (Mus musculus [19]) was “Active” and the Activity (Mus musculus [20]) was “Active”. The Activity (Mus musculus [21]) was “Active”, the Activity (Mus musculus [22]) was “Non-toxic” and the Activity (Mus musculus [23]) was “Non-toxic”. The Activity (Mus musculus [24]) was “Non-toxic”, the Activity (Mus musculus [25]) was “Non-toxic” and the clearance [26] was 17.2 mL/min/kg. For the same molecule, the half-life [27] was 2 h and the Vd [28] was 2.99 L/kg.
